In ChEMBL document CHEMBL2412964, “Discovery of novel tetrahydro-pyrazolo [4,3-c] pyridines for the treatment of neuropathic pain: synthesis and neuropharmacology” (Eur J Med Chem, 2013):

What was measured:
[1] = tested on: Rattus norvegicus; test: Antinociceptive activity in Wistar rat partial sciatic nerve ligation model assessed as reversal of mechanical allodynia at 100 mg/kg, ip after 120 mins (reference value: 2.9 +/- 0.3%); assay type: functional; conditions: route intraperitoneal
[2] = tested on: Rattus norvegicus; test: Antinociceptive activity in Wistar rat partial sciatic nerve ligation model assessed as reversal of mechanical allodynia at 100 mg/kg, ip after 60 mins (reference value: 2.8 +/- 0.3%); assay type: functional; conditions: route intraperitoneal
[3] = tested on: Rattus norvegicus; test: Antinociceptive activity in Wistar rat partial sciatic nerve ligation model assessed as reversal of mechanical allodynia at 100 mg/kg, ip after 30 mins (reference value: 2.9 +/- 0.3%); assay type: functional; conditions: route intraperitoneal
[4] = tested on: Rattus norvegicus; test: Antinociceptive activity in Wistar rat chronic constriction injury model assessed as reversal of mechanical allodynia at 100 mg/kg, ip after 120 mins (reference value: 5.3 +/- 0.5%); assay type: functional; conditions: route intraperitoneal
[5] = tested on: Rattus norvegicus; test: Antinociceptive activity in Wistar rat chronic constriction injury model assessed as reversal of mechanical allodynia at 100 mg/kg, ip after 60 mins (reference value: 4.9 +/- 1.0%); assay type: functional; conditions: route intraperitoneal
[6] = tested on: Rattus norvegicus; test: Antinociceptive activity in Wistar rat chronic constriction injury model assessed as reversal of mechanical allodynia at 100 mg/kg, ip after 30 mins (reference value: 4.7 +/- 2.1%); assay type: functional; conditions: route intraperitoneal
[7] = tested on: Rattus norvegicus; test: Antinociceptive activity in Wistar rat partial sciatic nerve ligation model assessed as reversal of cold allodynia at 100 mg/kg, ip after 120 mins (reference value: 1.5 +/- 0.5%); assay type: functional; conditions: route intraperitoneal
[8] = tested on: Rattus norvegicus; test: Antinociceptive activity in Wistar rat partial sciatic nerve ligation model assessed as reversal of cold allodynia at 100 mg/kg, ip after 60 mins (reference value: 2.5 +/- 0.3%); assay type: functional; conditions: route intraperitoneal
[9] = tested on: Rattus norvegicus; test: Antinociceptive activity in Wistar rat partial sciatic nerve ligation model assessed as reversal of cold allodynia at 100 mg/kg, ip after 30 mins (reference value: 4.1 +/- 1.0%); assay type: functional; conditions: route intraperitoneal
[10] = tested on: Rattus norvegicus; test: Antinociceptive activity in Wistar rat chronic constriction injury model assessed as reversal of cold allodynia at 100 mg/kg, ip after 120 mins (reference value: 5.4 +/- 1.9%); assay type: functional; conditions: route intraperitoneal
[11] = tested on: Rattus norvegicus; test: Antinociceptive activity in Wistar rat chronic constriction injury model assessed as reversal of cold allodynia at 100 mg/kg, ip after 60 mins (reference value: 6.3 +/- 1.9%); assay type: functional; conditions: route intraperitoneal
[12] = tested on: Rattus norvegicus; test: Antinociceptive activity in Wistar rat chronic constriction injury model assessed as reversal of cold allodynia at 100 mg/kg, ip after 30 mins (reference value: 0.6 +/- 2.7%); assay type: functional; conditions: route intraperitoneal
[13] = tested on: Rattus norvegicus; test: Antinociceptive activity in Wistar rat partial sciatic nerve ligation model assessed as reversal of tactile allodynia at 100 mg/kg, ip after 120 mins relative to control; assay type: functional; conditions: route intraperitoneal
[14] = tested on: Rattus norvegicus; test: Antinociceptive activity in Wistar rat partial sciatic nerve ligation model assessed as reversal of tactile allodynia at 100 mg/kg, ip after 60 mins (reference value: 12.5 +/- 1.2%); assay type: functional; conditions: route intraperitoneal
[15] = tested on: Rattus norvegicus; test: Antinociceptive activity in Wistar rat partial sciatic nerve ligation model assessed as reversal of tactile allodynia at 100 mg/kg, ip after 30 mins (reference value: 7.7 +/- 0.7%); assay type: functional; conditions: route intraperitoneal
[16] = tested on: Rattus norvegicus; test: Antinociceptive activity in Wistar rat chronic constriction injury model assessed as reversal of tactile allodynia at 100 mg/kg, ip after 120 mins (reference value: 4.1 +/- 2.1%); assay type: functional; conditions: route intraperitoneal
[17] = tested on: Rattus norvegicus; test: Antinociceptive activity in Wistar rat chronic constriction injury model assessed as reversal of tactile allodynia at 100 mg/kg, ip after 60 mins (reference value: 1.3 +/- 0.3%); assay type: functional; conditions: route intraperitoneal
[18] = tested on: Rattus norvegicus; test: Antinociceptive activity in Wistar rat chronic constriction injury model assessed as reversal of tactile allodynia at 100 mg/kg, ip after 30 mins (reference value: 3.4 +/- 0.8%); assay type: functional; conditions: route intraperitoneal
[19] = tested on: Rattus norvegicus; test: Antinociceptive activity in Wistar rat partial sciatic nerve ligation model assessed as reversal of spontaneous pain response at 100 mg/kg, ip after 120 mins (reference value: 1.2 +/- 0.1%); assay type: functional; conditions: route intraperitoneal
[20] = tested on: Rattus norvegicus; test: Antinociceptive activity in Wistar rat partial sciatic nerve ligation model assessed as reversal of spontaneous pain response at 100 mg/kg, ip after 60 mins (reference value: 2.9 +/- 0.3%); assay type: functional; conditions: route intraperitoneal
[21] = tested on: Rattus norvegicus; test: Antinociceptive activity in Wistar rat partial sciatic nerve ligation model assessed as reversal of spontaneous pain response at 100 mg/kg, ip after 30 mins (reference value: 3.2 +/- 0.3%); assay type: functional; conditions: route intraperitoneal
[22] = tested on: Rattus norvegicus; test: Antinociceptive activity in Wistar rat chronic constriction injury model assessed as reversal of spontaneous pain response at 100 mg/kg, ip after 120 mins (reference value: 4.5 +/- 0.2%); assay type: functional; conditions: route intraperitoneal
[23] = tested on: Rattus norvegicus; test: Antinociceptive activity in Wistar rat chronic constriction injury model assessed as reversal of spontaneous pain response at 100 mg/kg, ip after 60 mins (reference value: 4.6 +/- 0.6%); assay type: functional; conditions: route intraperitoneal
[24] = tested on: Rattus norvegicus; test: Antinociceptive activity in Wistar rat chronic constriction injury model assessed as reversal of spontaneous pain response at 100 mg/kg, ip after 30 mins (reference value: 8.9 +/- 4.6%); assay type: functional; conditions: route intraperitoneal
[25] = tested on: Mus musculus; test: Antinociceptive activity in Swiss albino mouse assessed as inhibition of formalin-induced flinching at 100 mg/kg administered 30 mins prior to test measured for 10 to 30 mins relative to control; assay type: functional
[26] = tested on: Mus musculus; test: Antinociceptive activity in Swiss albino mouse assessed as inhibition of formalin-induced flinching at 100 mg/kg administered 30 mins prior to test measured up to 5 mins relative to control; assay type: functional
[27] = tested on: Mus musculus; test: Antinociceptive activity in Swiss albino mouse assessed as inhibition of acetic acid-induced writhing at 100 mg/kg administered 30 mins prior to acetic acid-challenge measured for 30 mins relative to control; assay type: functional
In short: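 Swiss albino mice (20–25 g, either sex); writhing induced by i.p. 0.1 mL of 2.0% v/v acetic acid given half an hour after test compound dosing.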

[28] = species: Mus musculus; test: Neurotoxicity in Swiss albino mouse assessed as minimal motor impairment after 4 hrs by rotarod test; assay type: toxicity, organism-based; conditions: in vivo
In short: (§1)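 Mice, either sex, 20-25 g, dosed at 30, 100 and 300 mg/kg. Minimal motor impairment was scored on the rotarod at 0.5 and 4.0 h. Value reported is the minimum dose showing the effect in half or more of three mice per group.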

[29] = species: Mus musculus; test: Neurotoxicity in Swiss albino mouse assessed as minimal motor impairment after 0.5 hrs by rotarod test; assay type: toxicity, organism-based; conditions: in vivo; in short: as §1
[30] = tested on: Mus musculus; test: Antinociceptive activity in Swiss albino mouse assessed as inhibition of formalin-induced flinching at 5 mg/kg administered 30 mins prior to test measured for 10 to 30 mins relative to control; assay type: functional
[31] = tested on: Mus musculus; test: Antinociceptive activity in Swiss albino mouse assessed as inhibition of formalin-induced flinching at 5 mg/kg administered 30 mins prior to test measured up to 5 mins relative to control; assay type: functional
[32] = tested on: Mus musculus; test: Antinociceptive activity in Swiss albino mouse assessed as inhibition of acetic acid-induced writhing at 5 mg/kg administered 30 mins prior to acetic acid-challenge measured for 30 mins relative to control; assay type: functional
[33] = tested on: Mus musculus; test: Neurotoxicity in Swiss albino mouse assessed as minimal motor impairment at 300 mg/kg after 4 hrs by rotarod test; assay type: toxicity, organism-based; design: dose 300 mg/kg; conditions: in vivo
In short: (§2)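 Swiss albino mice of either sex, 20-25 g, dosed at 30, 100 and 300 mg/kg, three per group. Minimal motor impairment scored by rotarod at 0.5 and 4.0 h after dosing. Reported value is the lowest dose giving impairment in half or more of the mice.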

[34] = tested on: Mus musculus; test: Neurotoxicity in Swiss albino mouse assessed as minimal motor impairment at 300 mg/kg after 0.5 hrs by rotarod test; assay type: toxicity, organism-based; design: dose 300 mg/kg; conditions: in vivo; in short: as §2

CCN1CCc2c(c(C)nn2C(=O)Nc2cc(C)ccc2C)C1
Activity [1]: 14.6%
Activity [2]: 20.8%
Activity [3]: 39.6%
Activity [4]: 16.8%
Activity [5]: 20.7%
Activity [6]: 3.8%
Activity [7]: 12%
Activity [8]: 14.8%
Activity [9]: 17.1%
Activity [10]: 14.1%
Activity [11]: 18.7%
Activity [12]: 18.4%
Activity [13]: 3.5%
Activity [14]: 16%
Activity [15]: 27.6%
Activity [16]: 2.2%
Activity [17]: 9.9%
Activity [18]: 17.3%
Activity [19]: 4.8%
Activity [20]: 11.1%
Activity [21]: 7.5%
Activity [22]: 27.7%
Activity [23]: 33.3%
Activity [24]: 23.6%
inhibition in vivo at 100 mg/kg [25]: 55.8%
inhibition in vivo at 100 mg/kg [26]: 2.6%
inhibition in vivo at 100 mg/kg [27]: 62.2%
MLD [28]: 300 mg/kg
MLD [29]: 300 mg/kg

CCN1CCc2c(c(C)nn2C(=O)Nc2ccc(C)cc2C)C1
Activity [1]: 18.7%
Activity [2]: 50.5%
Activity [3]: 63.3%
Activity [4]: 65%
Activity [5]: 57.5%
Activity [6]: 70.8%
Activity [7]: 38.7%
Activity [8]: 14.3%
Activity [9]: 60.4%
Activity [10]: 41.8%
Activity [11]: 37.3%
Activity [12]: 54.4%
Activity [13]: 30.2%
Activity [14]: 41.9%
Activity [15]: 53.3%
Activity [16]: 66.1%
Activity [17]: 56.6%
Activity [18]: 17.2%
Activity [19]: 5.9%
Activity [20]: 34.4%
Activity [21]: 40.7%
Activity [22]: 64.4%
Activity [23]: 67.5%
Activity [24]: 72.9%
inhibition in vivo at 100 mg/kg [25]: 16.3%
inhibition in vivo at 100 mg/kg [26]: 7%
inhibition in vivo at 100 mg/kg [27]: 56.1%
MLD [28]: 300 mg/kg
MLD [29]: 300 mg/kg

COc1ccc2c(c1)c(CC(=O)O)c(C)n2C(=O)c1ccc(Cl)cc1 [INDOMETHACIN]
inhibition in vivo at 5 mg/kg [30]: 72.1%
inhibition in vivo at 5 mg/kg [31]: 4.7%
inhibition in vivo at 5 mg/kg [32]: 96.1%
Activity [33]: Non-toxic
Activity [34]: Non-toxic

CCN1CCc2c(c(C(C)(C)C)nn2C(=O)Nc2cc(C)ccc2C)C1
Activity [1]: 14.3%
Activity [2]: 7.1%
Activity [3]: 14.3%
Activity [4]: 9.1%
Activity [5]: 18.2%
Activity [6]: 18.2%
Activity [7]: 9.5%
Activity [8]: 12.7%
Activity [9]: 12%
Activity [10]: 40.5%
Activity [11]: 10.1%
Activity [12]: 17.9%
Activity [13]: 4.5%
Activity [14]: 16.7%
Activity [15]: 36.4%
Activity [16]: 44.7%
Activity [17]: 9.7%
Activity [18]: 4.5%
Activity [19]: 13.6%
Activity [20]: 14.4%
Activity [21]: 4.9%
Activity [22]: 12.4%
Activity [23]: 19.8%
Activity [24]: 21.1%
inhibition in vivo at 100 mg/kg [25]: 15.7%
inhibition in vivo at 100 mg/kg [26]: 0%
inhibition in vivo at 100 mg/kg [27]: 63.1%
Activity [33]: Non-toxic
Activity [34]: Non-toxic

CCN1CCc2c(c(C(C)(C)C)nn2C(=O)Nc2ccc(F)cc2F)C1
Activity [1]: 43.9%
Activity [2]: 60.2%
Activity [3]: 60%
Activity [4]: 11.2%
Activity [5]: 72.9%
Activity [6]: 70.8%
Activity [7]: 40%
Activity [8]: 64.4%
Activity [9]: 64.3%
Activity [10]: 40%
Activity [11]: 64.4%
Activity [12]: 64.3%
Activity [13]: 38.3%
Activity [14]: 51.7%
Activity [15]: 66.7%
Activity [16]: 51.7%
Activity [17]: 58.3%
Activity [18]: 61.2%
Activity [19]: 56.9%
Activity [20]: 65%
Activity [21]: 89.3%
Activity [22]: 91.6%
Activity [23]: 85.9%
Activity [24]: 81.6%
inhibition in vivo at 100 mg/kg [25]: 73.4%
inhibition in vivo at 100 mg/kg [26]: 4.4%
inhibition in vivo at 100 mg/kg [27]: 71.9%
MLD [28]: 100 mg/kg
MLD [29]: 100 mg/kg
